Experimental data reported in ChEMBL document CHEMBL1240452, “Synthesis and toxicity towards normal and cancer cell lines of benzimidazolequinones containing fused aromatic rings and 2-aromatic ring substituents” (Eur J Med Chem, 2010).

Experiments:
Assay type in all cases: functional, cell-based
[1] = Cytotoxicity against human GM00637 cells after 72 hrs by MTT assay; conditions: GM00637, 72 h
Summary of the method: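 Normal human skin fibroblasts GM00637, seeded at 10,000 cells/well and exposed aerobically for 72 h at 37 °C. MTT added for a final 3 h; formazan crystals dissolved in DMSO; absorbance 550 nm with 690 nm reference. Viability relative to DMSO-only control, from at least three independent experiments; IC50 estimated by nonlinear regression of dose-response data.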

[2] = test system: DU-145; experiment: Cytotoxicity against human DU145 cells after 72 hrs by MTT assay; conditions: DU-145, 72 h
Summary of the method: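 DU145 prostate cancer cells, grown in RPMI-1640 with 10% heat-inactivated FBS, penicillin-streptomycin and 2 mM L-glutamine, seeded at 2000 cells/well. Treated aerobically for 72 h at 37 °C, then incubated 3 h with MTT. Formazan dissolved in DMSO; A550 read against 690 nm reference. Viability as % of DMSO-only wells, mean of ≥3 independent experiments; IC50 from nonlinear regression of dose-response curves.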

[3] = test system: HeLa; experiment: Cytotoxicity against human HeLa cells after 72 hrs by MTT assay
Summary of the method: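 HeLa (CCL-2) cervical cancer cells, maintained in DMEM with 10% heat-inactivated FBS, penicillin-streptomycin, 2 mM L-glutamine and non-essential amino acids, plated at 1000 cells/well. Aerobic 72 h exposure at 37 °C, then 3 h MTT; formazan taken up in DMSO, read at 550/690 nm. Viability as % DMSO-only value, ≥3 independent experiments; IC50 by nonlinear regression.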

Row | Compound | IC50 [1] | IC50 [2] | IC50 [3]
1 | CC1Cn2c(nc3c2C(=O)C=CC3=O)-c2ccc3ccccc3c21 (stereo not drawn) | 2440 nM | 780 nM | 1170 nM
2 | CCn1c(-c2cccnc2)nc2c1C(=O)C=CC2=O | 480 nM | 1270 nM | 1500 nM
3 | CC1Cn2c(nc3c2C(=O)C=CC3=O)-c2ccccc21 (stereo not drawn) | 1650 nM | 1090 nM | 1490 nM
4 | CCn1c(-c2ccccc2)nc2c1C(=O)C=CC2=O | 150 nM | 70 nM | 180 nM
5 | CC1Cn2c(nc3ccccc32)-c2ccc3ccccc3c21 (stereo not drawn) | > 10000 nM | – | > 10000 nM
6 | CCn1c(-c2ccc3ccccc3c2)nc2c1C(=O)C=CC2=O | 40 nM | 60 nM | 70 nM
7 | CO[C@@]12[C@H](COC(N)=O)C3=C(C(=O)C(C)=C(N)C3=O)N1C[C@@H]1N[C@@H]12 [MITOMYCIN] | 460 nM | 170 nM | 270 nM
8 | CC1Cn2c(nc3c2C(=O)C=CC3=O)-c2cccnc21 (stereo not drawn) | 740 nM | 700 nM | 1510 nM
